# Legend:
# [1] = target: α1β3δ receptors (Rattus norvegicus, UniProt P62813+P63079); assay: Two electrode voltage clamp in Xenopus oocytes, modulation of GABA current; format: cell-based; conditions: for stimulation of GABA EC3: 10 μM concentration
# Procedure, shortened: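 α1β3δ receptors from rat cRNAs injected at 3:1:5 into Xenopus oocytes, expressed ≥24 h. Two-electrode clamp at −60 mV, room temperature. GABA concentration–response curves (including 1 μM and 1 mM GABA) recorded with and without 10 μM test compound, currents normalised to maximum evoked current. Hill fits. Curves with and without modulator compared by paired Student's t test, P<0.05, n = 4.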
# [2] = tested on: αβδ receptors; assay: Two electrode voltage clamp, DS2 test for incorporation of the delta subunit; format: cell-based, rat; conditions: 10 μM DS2 (experiments not shown)
# Procedure, shortened: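 Expression of δ checked in every oocyte injected with α, β and δ cRNAs: GABA-induced current tested with addition of 10 μM DS2, under two-electrode voltage clamp at −60 mV, room temperature, in Xenopus Ringer.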
# [3] = target: T1, α1β3 receptors (Rattus norvegicus, UniProt P62813+P63079); assay: Two electrode voltage clamp in Xenopus oocytes, modulation of GABA EC3 current; format: cell-based
# Procedure, shortened: (§1)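 Rat α and β3 cRNAs (capped, polyadenylated) injected at 1:1 into Xenopus oocytes, 2.5–4 ng per oocyte, at least 24 h at 18 °C, then defolliculated. Two-electrode voltage clamp at −60 mV, room temperature, in Xenopus Ringer (pH 7.4). GABA titrated to 3–7 % of each oocyte's maximum (EC3). Test compound (0.1 % DMSO final) pre-applied 30 s, then co-applied with GABA until peak. Washout up to 15 min between applications. Responses are % of the GABA control. Mean ± SEM from ≥3 oocytes, ≥2 batches.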
# [4] = target: T2, α1β3γ2 receptors (Rattus norvegicus, UniProt P62813+P63079); assay: Two electrode voltage clamp in Xenopus oocytes, modulation of GABA EC3 current; format: cell-based; conditions: GABA alone
# [5] = target: α1β2δ receptors (Rattus norvegicus, UniProt P62813+P63138); assay: Two electrode voltage clamp in Xenopus oocytes, modulation of GABA EC3 current; format: cell-based
# Procedure, shortened: (§2)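 Oocytes injected with rat α, β and δ cRNAs (3:1:5, 2.5–4 ng total) and held ≥24 h at 18 °C before collagenase defolliculation. Voltage clamped at −60 mV, room temperature, perfused 6 ml/min with Ringer (pH 7.4). GABA EC3 (3–7 % of individual maximum) co-applied with test compound after 30 s pre-application, 0.1 % DMSO final. Concentration–response fit with Hill equation, bottom fixed at 100 %. Mean ± SEM, ≥3 oocytes, ≥2 batches.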
# [6] = tested on: α1S204Cβ3δ receptors; assay: Two electrode voltage clamp, steric hindrance; format: cell-based, rat; conditions: 10 μM, MTSEA-biotin treated
# [7] = target: α1S204Cβ3δ receptors (Rattus norvegicus, UniProt P62813+P63079, S231C); assay: Two electrode voltage clamp, steric hindrance; format: cell-based; conditions: 10 μM, without MTSEA-biotin
# [8] = target: α2β3 receptors (Rattus norvegicus, UniProt P23576+P63079); assay: Two electrode voltage clamp in Xenopus oocytes, modulation of GABA EC3 current; format: cell-based; conditions: 10 μM concentration
# Procedure, shortened: as §1
# [9] = target: α4β3δ receptors (Rattus norvegicus, UniProt P28471+P63079); assay: Two electrode voltage clamp in Xenopus oocytes, modulation of GABA EC3 current; format: cell-based
# Procedure, shortened: as §2
# [10] = target: α1β3Q64Cδ receptors (Rattus norvegicus, UniProt P62813+P63079, Q89C); assay: Two electrode voltage clamp, steric hindrance; format: cell-based; conditions: 10 μM
# Procedure, shortened: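 α1, β3Q64C and δ cRNAs injected at 3:1:5. Defolliculated oocytes were exposed 3 min to freshly prepared 2 mM MTSEA-biotin in Ringer with GABA EC3, rinsed 5 min and used the same day. Untreated oocytes served as comparison. GABA EC3 response to 10 μM test compound measured by two-electrode clamp at −60 mV. Treated and untreated groups compared by unpaired Student's t test, P<0.05.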
# [11] = target: T3, α6β3γ2 receptors (Rattus norvegicus, UniProt P30191+P63079); assay: Two electrode voltage clamp in Xenopus oocytes, modulation of GABA EC3 current; format: cell-based; conditions: 10 μM concentration
# Procedure, shortened: (§3)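 Rat αxβ3γ2 cRNAs injected into Xenopus oocytes at a 1:1:5 ratio, 2.5–4 ng total, incubated at least 36 h at 18 °C before defolliculation. Two-electrode clamp at −60 mV, room temperature, Ringer pH 7.4. GABA at EC3 (3–7 % of the cell's maximum current). Test compound (0.1 % DMSO) pre-applied 30 s, then co-applied with GABA to peak. Effects are % of GABA EC3 current. Mean ± SEM, ≥3 oocytes from ≥2 batches.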
# [12] = target: T1, α1β3 receptors; conditions: 10 μM concentration; cited from earlier work
# [13] = target: α1S204Cβ3Q64C receptors (Rattus norvegicus, UniProt P62813+P63079, Q89C/S231C); assay: Two electrode voltage clamp, steric hindrance; format: cell-based
# Procedure, shortened: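 Oocytes expressing rat α1S204C with β3Q64C (1:1 cRNA) were defolliculated, then immersed 3 min in freshly made 2 mM MTSEA-biotin in Ringer containing GABA EC3, washed 5 min and recorded the same day. Two-electrode clamp at −60 mV with GABA EC3 plus test compound, compared with untreated oocytes. Mean ± SEM, n = 3–4.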
# [14] = target: α6β3δ receptors (Rattus norvegicus, UniProt P30191+P63079); assay: Two electrode voltage clamp in Xenopus oocytes, modulation of GABA EC3 current; format: cell-based; conditions: 10 μM concentration
# Procedure, shortened: as §2
# [15] = target: T4, α4β3γ2 receptors (Rattus norvegicus, UniProt P28471+P63079); assay: Two electrode voltage clamp in Xenopus oocytes, modulation of GABA EC3 current; format: cell-based; conditions: 10 μM concentration
# Procedure, shortened: as §3
# [16] = target: benzodiazepine binding site of α1β3γ2 receptors; conditions: read-out: IC50 of [3H]Ro15-1788 binding; cited from earlier work
# [17] = target: α3β3 receptors (Rattus norvegicus, UniProt P20236+P63079); assay: Two electrode voltage clamp in Xenopus oocytes, modulation of GABA EC3 current; format: cell-based; conditions: 10 μM concentration
# Procedure, shortened: as §1
# [18] = target: α5β3 receptors (Rattus norvegicus, UniProt P19969+P63079); assay: as above; format: cell-based; conditions: 10 μM
# Procedure, shortened: as §1
# [19] = target: α1β1δ receptors (Rattus norvegicus, UniProt P15431+P62813); assay: Two electrode voltage clamp in Xenopus oocytes, modulation of GABA EC3 current; format: cell-based
# Procedure, shortened: as §2
# [20] = target: T3, α6β3γ2 receptors; conditions: 10 μM concentration; cited from earlier work
# [21] = target: T2, α1β3γ2 receptors; conditions: 10 μM concentration; cited from earlier work
# [22] = target: T4, α4β3γ2 receptors; conditions: cited from earlier work
# [23] = α1β3δ receptors, LAU 157 up to 30 μM (experiments not shown)
# α1β2δ receptors, sequence (P62813 28-455): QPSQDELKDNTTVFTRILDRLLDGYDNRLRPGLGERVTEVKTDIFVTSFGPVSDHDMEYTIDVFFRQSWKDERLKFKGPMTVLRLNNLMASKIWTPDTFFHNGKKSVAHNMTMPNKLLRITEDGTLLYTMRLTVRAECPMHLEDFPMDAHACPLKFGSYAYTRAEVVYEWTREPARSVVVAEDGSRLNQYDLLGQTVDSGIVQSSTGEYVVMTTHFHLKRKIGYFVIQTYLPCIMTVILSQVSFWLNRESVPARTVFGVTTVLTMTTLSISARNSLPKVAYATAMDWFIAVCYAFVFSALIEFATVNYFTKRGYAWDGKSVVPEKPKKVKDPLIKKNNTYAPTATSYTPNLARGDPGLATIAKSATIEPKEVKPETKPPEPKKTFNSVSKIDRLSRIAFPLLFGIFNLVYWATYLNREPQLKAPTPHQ
# α1β2δ receptors, sequence (P63138 25-474 limits assumed): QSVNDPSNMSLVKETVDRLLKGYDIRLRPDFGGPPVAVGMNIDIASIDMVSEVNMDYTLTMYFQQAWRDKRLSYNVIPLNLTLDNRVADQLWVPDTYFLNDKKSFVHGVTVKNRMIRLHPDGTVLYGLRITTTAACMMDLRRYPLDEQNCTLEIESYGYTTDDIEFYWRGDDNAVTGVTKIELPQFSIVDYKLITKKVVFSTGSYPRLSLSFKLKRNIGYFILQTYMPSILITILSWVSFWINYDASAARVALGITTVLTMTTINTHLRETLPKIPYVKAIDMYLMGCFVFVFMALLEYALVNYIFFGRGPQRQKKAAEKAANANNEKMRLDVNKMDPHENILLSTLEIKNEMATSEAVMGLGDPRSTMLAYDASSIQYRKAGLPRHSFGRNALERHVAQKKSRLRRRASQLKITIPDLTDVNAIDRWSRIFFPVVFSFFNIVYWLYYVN
# α1β2δ receptors, sequence (P18506 17-449 partner limits assumed): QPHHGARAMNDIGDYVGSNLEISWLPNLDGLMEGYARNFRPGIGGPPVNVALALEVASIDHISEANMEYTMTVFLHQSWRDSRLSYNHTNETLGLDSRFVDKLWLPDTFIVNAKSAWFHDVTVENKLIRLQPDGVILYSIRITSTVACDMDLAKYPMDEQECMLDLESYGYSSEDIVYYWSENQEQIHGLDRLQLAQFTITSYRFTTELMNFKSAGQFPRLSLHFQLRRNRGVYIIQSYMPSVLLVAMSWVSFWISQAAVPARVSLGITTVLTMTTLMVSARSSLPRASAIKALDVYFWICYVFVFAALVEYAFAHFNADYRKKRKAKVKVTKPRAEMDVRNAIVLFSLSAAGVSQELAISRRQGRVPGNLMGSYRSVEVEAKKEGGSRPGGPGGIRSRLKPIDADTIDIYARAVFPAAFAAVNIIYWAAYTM
# T1 sequence (P62813 28-455): as the sequence (P62813 28-455) above
# T1 sequence (P63079 26-473): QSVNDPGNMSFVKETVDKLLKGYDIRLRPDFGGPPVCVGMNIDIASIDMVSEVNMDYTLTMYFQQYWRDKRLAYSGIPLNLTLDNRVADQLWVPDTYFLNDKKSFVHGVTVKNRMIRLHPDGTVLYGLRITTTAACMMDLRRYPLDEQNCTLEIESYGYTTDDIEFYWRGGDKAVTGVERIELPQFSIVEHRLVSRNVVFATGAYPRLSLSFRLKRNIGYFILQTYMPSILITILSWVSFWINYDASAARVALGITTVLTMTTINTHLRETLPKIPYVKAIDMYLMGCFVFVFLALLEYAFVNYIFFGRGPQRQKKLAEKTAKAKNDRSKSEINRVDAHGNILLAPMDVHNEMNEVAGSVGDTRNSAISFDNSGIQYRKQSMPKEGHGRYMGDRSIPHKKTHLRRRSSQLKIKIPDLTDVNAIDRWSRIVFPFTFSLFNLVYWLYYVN
# α1β3δ receptors, sequence (P62813 28-455): as the sequence (P62813 28-455) above
# α1β3δ receptors, sequence (P63079 26-473): as the sequence (P63079 26-473) above
# α1β3δ receptors, sequence (P18506 17-449 partner limits assumed): as the sequence (P18506 17-449 partner limits assumed) above
# α4β3δ receptors, sequence (P28471 36-552): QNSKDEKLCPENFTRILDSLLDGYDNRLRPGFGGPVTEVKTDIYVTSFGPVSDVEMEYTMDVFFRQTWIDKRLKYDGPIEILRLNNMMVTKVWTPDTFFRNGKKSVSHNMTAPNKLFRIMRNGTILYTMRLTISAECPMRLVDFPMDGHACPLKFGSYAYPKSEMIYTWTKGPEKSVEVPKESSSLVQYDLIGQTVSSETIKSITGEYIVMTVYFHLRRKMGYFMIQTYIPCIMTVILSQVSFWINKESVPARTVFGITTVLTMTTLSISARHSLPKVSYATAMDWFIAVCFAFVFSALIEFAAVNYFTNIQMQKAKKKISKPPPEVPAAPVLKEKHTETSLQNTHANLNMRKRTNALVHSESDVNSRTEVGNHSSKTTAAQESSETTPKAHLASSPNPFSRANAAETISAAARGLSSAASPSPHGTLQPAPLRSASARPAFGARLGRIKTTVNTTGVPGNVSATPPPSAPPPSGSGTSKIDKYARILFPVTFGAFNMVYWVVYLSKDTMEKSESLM
# α4β3δ receptors, sequence (P63079 26-473): as the sequence (P63079 26-473) above
# α4β3δ receptors, sequence (P18506 17-449 partner limits assumed): as the sequence (P18506 17-449 partner limits assumed) above
structure (smiles),measurement,setting,value
"O=C(Nc1c(-c2cccs2)nc2ccccn12)c1ccc(Cl)cc1 [DS2, 4-Chloro-N-[2-(2-thienyl)imidazo[1,-2-a]pyridin-3-yl]benzamide, reference compound]",stimulation to % of GABA EC3,"[1]; α1β3δ receptors, 1 μM DS2 (experiments not shown)",400 % of GABA EC3
same,enhancement of GABA-induced currents,[2],dramatically enhanced
"NCCCC(=O)O [GABA, gamma-aminobutyric acid, reference compound]",GABA-induced current (maximal),[3]; GABA alone,8 μA
same,GABA-induced current (maximal),[4],16 μA
same,maximal GABA-induced effect (current),"[1]; α1β3δ receptors, GABA alone",about 1 μA
"O=c1c2c[nH]c3ccc(Cl)cc3c-2nn1-c1ccc([N+](=O)[O-])cc1 [LAU 157, 8-chloro-2-(4-nitrophenyl)-2H-pyrazolo[4,3-c]quinolin-3(5H)-one]",modulation of GABA EC3,[3],did not significantly modulate
same,inhibition of the effect of 1 μM LAU 177,[3]; increasing concentrations of LAU 157,complete inhibition
same,modulation of GABA EC3,[5]; α1β2δ receptors,did not significantly modulate
same,inhibition of the effect of 1 μM LAU 177,"[5]; α1β2δ receptors, increasing concentrations of LAU 157",complete inhibition
same,modulation of GABA EC3,[1]; α1β3δ receptors,did not significantly modulate
same,inhibition of the effects of 1 μM DS2,[1]; [23],did not inhibit
same,inhibition of the effects of 3 μM tracazolate,[1]; [23],did not inhibit
same,inhibition of the effect of 1 μM LAU 177,"[1]; α1β3δ receptors, increasing concentrations of LAU 157",complete inhibition
"COc1ccc2[nH]cc3c(=O)n(-c4ccc(C#N)cc4)nc-3c2c1 [LAU 177, 4-(8-methoxy-3-oxo-3,5-dihydro-2H-pyrazolo[4,3-c]quinolin-2-yl)benzonitrile]","enhancement of GABA-induced currents, up to % of GABA EC3","[3]; concentration dependent, maximum",1152 ± 145 % of GABA EC3
same,stimulation of GABA EC3 after incubation with MTSEA biotin,[6],1884 ± 311%
same,stimulation of GABA EC3,[7],5278 ± 1008%
same,stimulation of GABA EC3,[8],981 ± 20 % of GABA EC3
same,stimulation of GABA EC3,"[9]; α4β3δ receptors (printed δ4β3δ), 10 μM concentration",1365 ± 117%
same,stimulation of GABA EC3 after incubation with MTSEA biotin,[10]; MTSEA-biotin treated,1754 ± 568%
same,stimulation of GABA EC3,[10]; without MTSEA-biotin,6941 ± 1268%
same,stimulation of GABA EC3,[11],1622 ± 87%
same,stimulation to % of GABA EC3,[12],1063 ± 128 % of GABA EC3
same,EC50,[5],> 10.7 µM
same,stimulation of GABA EC3,"[5]; α1β2δ receptors, 10 μM concentration",2843 ± 396%
same,current enhancement in the presence of MTSEA-biotin,[13]; MTSEA-biotin treated,drastically reduced
same,enhancement of GABA-induced currents compared with α1β3 receptors,[13]; without MTSEA-biotin,to a similar extent with a comparable potency
same,stimulation of GABA EC3,[14],1639 ± 244%
same,stimulation of GABA EC3,[15],981 ± 52%
same,IC50,[16],0.00075 ± 0.00081 µM
same,EC50,[1],1 µM
same,enhancement of the conductance induced by maximal GABA concentrations,"[1]; α1β3δ receptors, 10 μM LAU 177",about 12 times
same,change of GABA EC50 by the modulator,"[1]; α1β3δ receptors, 10 μM LAU 177, paired Student's t test p>0.05",no significant change
same,stimulation of GABA EC3,[1]; α1β3δ receptors,3285 ± 257%
same,GABA-induced current in the presence of LAU 177,"[1]; α1β3δ receptors, 1 mM GABA, 10 μM LAU 177",13 μA
same,stimulation of GABA EC3,[17],913 ± 178 % of GABA EC3
same,enhancement of the GABA-induced current,[18],about 528 ± 103 % GABA
same,"efficacy compared to α1β2,3δ receptors",[19],drastically reduced
"COc1ccc(-n2nc3c4cc(Cl)ccc4[nH]cc-3c2=O)cc1 [PZ-II-028, 8-chloro-2-(4-methoxyphenyl)-2H-pyrazolo[4,3-c]quinolin-3(5H)-one, reference compound]",modulation of GABA-induced currents,"[9]; α4β3δ receptors, concentration not given",425 ± 26%
same,stimulation of GABA-induced current,[20],1871 ± 28%
same,stimulation of GABA-induced currents,[21],939 ± 64
same,stimulation of GABA EC3,[14],1152 ± 106%
same,modulation of GABA-induced currents,[22],226 ± 14%
same,stimulation of GABA EC3,[1]; α1β3δ receptors,1186 ± 89%
"CCCCNc1c(C(=O)OCC)c(C)nc2c1cnn2CC [tracazolate, 4-(butylamino)-1-ethyl-6-methyl-1H-pyrazolo[3,4-b]pyridine-5-carboxylate, reference compound]",stimulation to % of GABA EC3,"[1]; α1β3δ receptors, 3 μM tracazolate (experiments not shown)",900 % of GABA EC3

# Source: article PMC3921099 (Neurochemical research, 2013)
